According to ChEMBL document CHEMBL1212784, “Structure-microbicidal activity relationship of synthetic fragments derived from the antibacterial alpha-helix of human lactoferrin” (2010):
In brackets after ≈: the same amount, converted by molar mass. Positions of bridges follow the written chain, without caps; N, C: chain ends. Non-standard residues stand in square brackets, D forms with d. Residues, ends and D or L forms follow the SMILES beside them. Nle = CCCC[C@H](N)C(=O)O; Orn = NCCC[C@H](N)C(=O)O

Experiments:
Candida albicans [1] = assay: Antimicrobial activity against […] Candida albicans ATCC […] incubated in diluted brain heart infusion medium; type: functional; conditions: ATCC 6454
Method in brief: (§1)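 Log-phase cells (BHI overnight at 37°C with shaking, subcultured 2 h, washed) at about 2 × 10^5 cells/ml final, exposed to twofold peptide dilutions in duplicate or triplicate. Medium: BHIdil (1/100 of 3.4% BHI, pH 6.7–6.9) or 1% Bactopeptone (pH 7.0). 2 h at 37°C, humid. 5-μl drops plated on blood agar overnight for CFU. MMC99 is the lowest concentration giving ≥99% kill.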

[2] = Antimicrobial activity against Escherichia coli O6 K5 incubated in diluted brain heart infusion medium; type: functional
Method in brief: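 Microplate assay in diluted BHI (1/100 of 3.4%, pH 6.7 to 6.9), log-phase cells at ~2 × 10^5 cells/ml, twofold peptide dilutions, 2 h at 37°C in humid chamber; drops plated on blood agar, CFU counted; MMC99 = minimum concentration giving ≥99% killing of inoculum; duplicates.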

Staphylococcus aureus [3] = assay: Antimicrobial activity against methicillin resistant Staphylococcus aureus MRS3525 incubated in diluted brain heart infusion medium; type: functional; method in brief: as §1
[4] = Antimicrobial activity against Escherichia coli O6 K5 incubation in bactopeptone; type: functional
Method in brief: (§2)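 Microplate killing assay in 1% Bactopeptone (pH 7.0). Log-phase organisms (BHI overnight, 2 h subculture, 37°C, washed), final ~2 × 10^5 cells/ml, with twofold peptide dilutions, 37°C humid chamber 2 h (or 20 h where stated). 5 μl drops plated on blood agar overnight; MMC99 = lowest concentration giving ≥99% inoculum reduction; duplicates.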

Staphylococcus aureus [5] = assay: Antimicrobial activity against methicillin resistant Staphylococcus aureus MRS3525 incubated in bactopeptone; type: functional; method in brief: as §1
Candida albicans [6] = assay: Antimicrobial activity against Candida albicans ATCC […] incubation in bactopeptone; type: functional; conditions: ATCC 64549; method in brief: as §2
Staphylococcus aureus [7] = assay: Antimicrobial activity against Staphylococcus aureus 1800 (CCUG 1800) incubation in bactopeptone; type: functional; method in brief: as §2
Candida albicans [8] = assay: Antimicrobial activity against Candida albicans ATCC […] using in brain heart infusion medium(dil) after 2 hrs at 10 ug/ml; type: functional, ATCC 64549
Method in brief: (§3)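 Single-concentration screen: log-phase organisms (~2 × 10^5 cells/ml) incubated 2 h at 37°C in diluted BHI (1/100 of 3.4%, pH 6.7 to 6.9) with 25 μg/ml peptide (10 μg/ml for E. coli O6 and C. albicans); viable counts on blood agar; scored as ≥99% killed or not; duplicates.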

Escherichia coli [9] = assay: Antimicrobial activity against Escherichia coli O14 using in brain heart infusion medium(dil) after 2 hrs at 25 ug/ml; type: functional; method in brief: as §3
Klebsiella pneumoniae = assay: Antimicrobial activity against Klebsiella pneumoniae CCUG 9997 using in brain heart infusion medium(dil) after 2 hrs at 25 ug/ml; type: functional; method in brief: as §3
Enterococcus faecalis = assay: Antimicrobial activity against Enterococcus faecalis ATCC 19433 using in brain heart infusion medium(dil) after 2 hrs at 25 ug/ml; type: functional; method in brief: as §3
Staphylococcus aureus [10] = assay: Antimicrobial activity against Staphylococcus aureus 1800 (CCUG 1800) using in brain heart infusion medium(dil) after 2 hrs at 25 ug/ml; type: functional; method in brief: as §3
Escherichia coli [11] = assay: Antimicrobial activity against Escherichia coli O6 using in brain heart infusion medium(dil) after 2 hrs at 10 ug/ml; type: functional; method in brief: as §3
Pseudomonas aeruginosa = assay: Antimicrobial activity against Pseudomonas aeruginosa CCUG 551 using in brain heart infusion medium(dil) after 2 hrs at 25 ug/ml; type: functional; method in brief: as §3
[12] = test system: Staphylococcus epidermidis; assay: Antimicrobial activity against Staphylococcus epidermidis CCUG 18000A using in brain heart infusion medium(dil) after 2 hrs at 25 ug/ml; type: functional; method in brief: as §3

Row | MIC99 (Staphylococcus aureus [7]) [µg/mL] | Molecule | MIC99 (Candida albicans [1]) [µg/mL] | MIC99 [2] [µg/mL] | MIC99 (Staphylococcus aureus [3]) [µg/mL] | MIC99 [4] [µg/mL] | MIC99 (Staphylococcus aureus [5]) [µg/mL] | MIC99 (Candida albicans [6]) [µg/mL] | also measured
1 |  | H-CFQWQRNMRAVR-OH | 25 | 12 | 3.5 | 100 | > 100 | > 100 | 
2 | 100 (≈ 33.3 µM) | CC[C@H](C)[C@H](NC(=O)[C@@H]1CSSC[C@H](NC(=O)[C@H](CCCCN)NC(=O)[C@@H](NC(=O)[C@H](C)NC(=O)[C@H](CCC(=O)O)NC(C)=O)[C@@H](C)O)C(=O)N[C@@H](Cc2ccccc2)C(=O)N[C@@H](C)C(=O)N[C@@H](Cc2c[nH]c3ccccc23)C(=O)N[C@@H](CCC(N)=O)C(=O)N[C@@H](CCCNC(=N)N)C(=O)N[C@@H](CC(N)=O)C(=O)N[C@@H](CCSC)C(=O)N[C@@H](CCCNC(=N)N)C(=O)N[C@@H](CCCCN)C(=O)N[C@@H](C(C)C)C(=O)N[C@@H](CCCNC(=N)N)C(=O)NCC(=O)N2CCC[C@H]2C(=O)N2CCC[C@H]2C(=O)N[C@@H](C(C)C)C(=O)N[C@@H](CO)C(=O)N1)C(=O)N[C@@H](CCCCN)C(=O)N[C@@H](CCCNC(=N)N)C(N)=O (Ac-EATKCFAWQRNMRKVRGPPVSCIKR-NH2; disulfide 5-22) |  |  |  | > 100 |  | > 200 | 
3 |  | H-CFQWARNMRKVR-OH | 12 | 12 | 3.5 | 50 | 100 | 50 | 
4 | 50 (≈ 30.3 µM) | CSCC[C@H](NC(=O)[C@H](CCCN)NC(=O)[C@H](CCCNC(=N)N)NC(=O)[C@H](CCC(N)=O)NC(=O)[C@H](Cc1c[nH]c2ccccc12)NC(=O)[C@H](CCC(N)=O)NC(=O)[C@H](Cc1ccccc1)NC(=O)[C@@H](N)CS)C(=O)N[C@@H](CCCNC(=N)N)C(=O)N[C@@H](CCCCN)C(=O)N[C@H](C(=O)N[C@@H](CCCNC(=N)N)C(=O)O)C(C)C (H-CFQWQR[Orn]MRKVR-OH) |  |  |  | 25 (≈ 15.1 µM) |  | 25 (≈ 15.1 µM) | 
5 | 50 (≈ 30.5 µM) | CCCC[C@H](NC(=O)[C@H](Cc1c[nH]c2ccccc12)NC(=O)[C@H](CCC(N)=O)NC(=O)[C@H](Cc1ccccc1)NC(=O)[C@@H](N)CS)C(=O)N[C@@H](CCCNC(=N)N)C(=O)N[C@@H](CC(N)=O)C(=O)N[C@@H](CCSC)C(=O)N[C@@H](CCCNC(=N)N)C(=O)N[C@@H](CCCCN)C(=O)N[C@H](C(=O)N[C@@H](CCCNC(=N)N)C(=O)O)C(C)C (H-CFQW[Nle]RNMRKVR-OH) |  |  |  | 50 (≈ 30.5 µM) |  | 25 (≈ 15.3 µM) | 
6 |  | H-AFQWQRNMRKVR-OH | 12 | > 25 | 14 | > 100 | > 100 | > 100 | 
7 |  | H-CFQAQRNMRKVR-OH | 12 | 25 | 14 | > 100 | > 100 | > 100 | 
8 | 50 (≈ 30.3 µM) | CCCC[C@H](NC(=O)[C@H](CCCNC(=N)N)NC(=O)[C@H](CCC(N)=O)NC(=O)[C@H](Cc1c[nH]c2ccccc12)NC(=O)[C@H](CCC(N)=O)NC(=O)[C@H](Cc1ccccc1)NC(=O)[C@@H](N)CS)C(=O)N[C@@H](CCSC)C(=O)N[C@@H](CCCNC(=N)N)C(=O)N[C@@H](CCCCN)C(=O)N[C@H](C(=O)N[C@@H](CCCNC(=N)N)C(=O)O)C(C)C (H-CFQWQR[Nle]MRKVR-OH) |  |  |  | 50 (≈ 30.3 µM) |  | 50 (≈ 30.3 µM) | 
9 |  | H-EATKCFQWQRNMRKVR-OH |  |  |  |  |  |  | Activity (Candida albicans [8]): <99%; Activity (Escherichia coli [9]): <99%; Activity (Klebsiella pneumoniae): <99%; Activity (Enterococcus faecalis): >=99%; Activity (Staphylococcus aureus [10]): >=99%; Activity (Escherichia coli [11]): >=99%; Activity (Pseudomonas aeruginosa): <99%; Activity [12]: >=99%
10 | 25 | H-CFQWKRNMRKVR-OH |  |  |  | 25 |  | 25 | 
11 |  | H-CFQWQANMRKVR-OH | 12 | 12 | 7 |  |  |  | 
12 | 12 | H-CFQWKRAMRKVR-OH |  |  |  | 12 |  | 12 | 
13 |  | H-CFQWQRNARKVR-OH | 25 | 12 | 3.5 | 50 | > 100 | 50 | 
14 |  | H-CFAWQRNMRKVR-OH | 6 | 6 | 3.5 | 50 | 100 | 25 | 
